Data reported in ChEMBL document CHEMBL3627597, “Synthesis of Fluorine-Containing Phosphodiesterase 10A (PDE10A) Inhibitors and the In Vivo Evaluation of F-18 Labeled PDE10A PET Tracers in Rodent and Nonhuman Primate” (J Med Chem, 2015).

Legend:
Blood [1] = experiment: Biodistribution in Sprague-Dawley rat blood at 1.48 to 2.22 MBq, iv measured at 5 mins by gamma counting analysis; type: ADME, organism-based; settings: in vivo
How it was run: (§1)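 Male Sprague-Dawley rats (250 - 400 g), tail-vein injection of 1.48 - 2.22 MBq radiotracer under 2.5% isoflurane in oxygen; n=4 per time point, euthanized at 5, 30 and 60 min p.i. Brain regions obtained by gross dissection; peripheral tissues collected. Samples weighed, gamma-counted against a diluted-injectate standard; %ID/g calculated.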

Rattus norvegicus [2] = experiment: Biodistribution in Sprague-Dawley rat fat tissue at 1.48 to 2.22 MBq, iv measured at 5 mins by gamma counting analysis; type: ADME, organism-based, Adipose tissue; settings: in vivo; how it was run: as §1
Bone = experiment: Biodistribution in Sprague-Dawley rat bone at 1.48 to 2.22 MBq, iv measured at 5 mins by gamma counting analysis; type: ADME, organism-based, Bone element; settings: in vivo; how it was run: as §1
Liver = experiment: Biodistribution in Sprague-Dawley rat liver at 1.48 to 2.22 MBq, iv measured at 30 mins by gamma counting analysis; type: ADME, organism-based; settings: in vivo, 0.5 h; how it was run: as §1
Muscle tissue = experiment: Biodistribution in Sprague-Dawley rat muscle at 1.48 to 2.22 MBq, iv measured at 30 mins by gamma counting analysis; type: ADME, organism-based; settings: in vivo, 0.5 h; how it was run: as §1
Rattus norvegicus [3] = experiment: Biodistribution in Sprague-Dawley rat fat tissue at 1.48 to 2.22 MBq, iv measured at 30 mins by gamma counting analysis; type: ADME, organism-based, Adipose tissue; settings: in vivo, 0.5 h; how it was run: as §1
Brain [4] = experiment: Biodistribution in Sprague-Dawley rat brain at 1.48 to 2.22 MBq, iv measured at 30 mins by gamma counting analysis; type: ADME, organism-based; settings: in vivo, 0.5 h; how it was run: as §1
Blood [5] = experiment: Biodistribution in Sprague-Dawley rat blood at 1.48 to 2.22 MBq, iv measured at 60 mins by gamma counting analysis; type: ADME, organism-based; settings: in vivo, 1 h; how it was run: as §1
Kidney = experiment: Biodistribution in Sprague-Dawley rat kidney at 1.48 to 2.22 MBq, iv measured at 60 mins by gamma counting analysis; type: ADME, organism-based; settings: in vivo, 1 h; how it was run: as §1
Rattus norvegicus [6] = experiment: Biodistribution in Sprague-Dawley rat fat tissue at 1.48 to 2.22 MBq, iv measured at 60 mins by gamma counting analysis; type: ADME, organism-based, Adipose tissue; settings: in vivo, 1 h; how it was run: as §1
Brain [7] = experiment: Biodistribution in Sprague-Dawley rat brain at 1.48 to 2.22 MBq, iv measured at 60 mins by gamma counting analysis; type: ADME, organism-based; settings: in vivo, 1 h; how it was run: as §1
Striatum = experiment: Biodistribution in Sprague-Dawley rat striatum at 1.48 to 2.22 MBq, iv measured at 30 mins by gamma counting analysis; type: ADME, organism-based; settings: in vivo, 0.5 h; how it was run: as §1
[8] = Ratio of drug level in striatum to cerebellum in Sprague-Dawley rat at 1.48 to 2.22 MBq, iv measured at 5 to 30 mins by gamma counting analysis; type: ADME, organism-based; settings: in vivo
How it was run: (§2)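 Striatum, cerebellum and cortex obtained by gross dissection from Sprague-Dawley rats (250 - 400 g, n=4 per time point) after tail-vein injection of 1.48 - 2.22 MBq under isoflurane anesthesia. Tissues weighed and gamma-counted with an injectate standard to give %ID/g; ratios taken from striatal versus non-target uptake.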

Nucleic Acid [9] = experiment: Ratio of drug level in striatum to cortex in Sprague-Dawley rat at 1.48 to 2.22 MBq, iv measured at 5 to 30 mins by gamma counting analysis; type: ADME, organism-based; settings: in vivo; how it was run: as §2
Nucleic Acid [10] = experiment: Ratio of drug level in striatum to cerebellum in cynomolgus monkey at 185 to 259 MBq, iv measured at 40 mins by micro PET image analysis; type: ADME, organism-based, Macaca fascicularis; settings: in vivo
How it was run: (§3)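 Adult male cynomolgus macaques (~4–6 kg), three independent PET studies per tracer on a microPET Focus 220. Animals fasted 12 h and anesthetized with ketamine (10 mg/kg) plus glycopyrrolate (0.13 mg/kg) i.m. A 10 min positioning transmission scan and a 45 min attenuation transmission scan were run, then a 3 h dynamic emission scan after venous tracer injection. Regional TACs came from ROIs, expressed as SUV (body weight, injected dose).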

Nucleic Acid [11] = experiment: Ratio of drug level in striatum to occipital in cynomolgus monkey at 185 to 259 MBq, iv measured at 40 mins by micro PET image analysis; type: ADME, organism-based, Macaca fascicularis; settings: in vivo; how it was run: as §3
Nucleic Acid [12] = experiment: Ratio of drug level in striatum to temporal region in cynomolgus monkey at 185 to 259 MBq, iv measured at 40 mins by micro PET image analysis; type: ADME, organism-based, Macaca fascicularis; settings: in vivo; how it was run: as §3
Nucleic Acid [13] = experiment: Ratio of drug level in striatum to white matter in cynomolgus monkey at 185 to 259 MBq, iv measured at 40 mins by micro PET image analysis; type: ADME, organism-based, Macaca fascicularis; settings: in vivo; how it was run: as §3
Nucleic Acid [14] = experiment: Ratio of drug level in striatum to hippocampus in cynomolgus monkey at 185 to 259 MBq, iv measured at 40 mins by micro PET image analysis; type: ADME, organism-based, Macaca fascicularis; settings: in vivo; how it was run: as §3
Nucleic Acid [15] = experiment: Ratio of drug level in striatum to cerebellum in cynomolgus monkey at 185 to 259 MBq, iv measured at 70 mins by micro PET image analysis; type: ADME, organism-based, Macaca fascicularis; settings: in vivo; how it was run: as §3
Nucleic Acid [16] = experiment: Ratio of drug level in striatum to temporal region in cynomolgus monkey at 185 to 259 MBq, iv measured at 70 mins by micro PET image analysis; type: ADME, organism-based, Macaca fascicularis; settings: in vivo; how it was run: as §3
Nucleic Acid [17] = experiment: Ratio of drug level in striatum to midbrain region in cynomolgus monkey at 185 to 259 MBq, iv measured at 70 mins by micro PET image analysis; type: ADME, organism-based, Macaca fascicularis, Brain; settings: in vivo; how it was run: as §3
Nucleic Acid [18] = experiment: Ratio of drug level in striatum to frontal in cynomolgus monkey at 185 to 259 MBq, iv measured at 70 mins by micro PET image analysis; type: ADME, organism-based, Macaca fascicularis; settings: in vivo; how it was run: as §3
Nucleic Acid [19] = experiment: Ratio of drug level in striatum to white matter in cynomolgus monkey at 185 to 259 MBq, iv measured at 70 mins by micro PET image analysis; type: ADME, organism-based, Macaca fascicularis; settings: in vivo; how it was run: as §3
Nucleic Acid [20] = experiment: Ratio of drug level in striatum to hippocampus in cynomolgus monkey at 185 to 259 MBq, iv measured at 70 mins by micro PET image analysis; type: ADME, organism-based, Macaca fascicularis; settings: in vivo; how it was run: as §3
[21] = Metabolic stability in cynomolgus monkey plasma assessed as compound remaining at 185 to 259 MBq, iv measured at 2 mins by HPLC analysis; type: ADME, organism-based, Macaca fascicularis; settings: read-out: Stability
How it was run: (§4)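 Arterial blood (~1.5 mL) drawn at 2, 15, 30, 60 and 90 min p.i. into heparinized syringes, then centrifuged to plasma. Plasma deproteinated with 2 parts ice-cold methanol. Extract run on C-18 HPLC, MeCN/0.1 M ammonium formate pH 4.5, 0.9 mL/min, UV 254 nm. 1-min fractions over 16 min were well-counted and decay-corrected; parent percentage taken from recovered activity.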

[22] = Metabolic stability in cynomolgus monkey plasma assessed as compound remaining at 185 to 259 MBq, iv measured at 15 mins by HPLC analysis; type: ADME, organism-based, Macaca fascicularis; settings: read-out: Stability; how it was run: as §4
[23] = Metabolic stability in cynomolgus monkey plasma assessed as compound remaining at 185 to 259 MBq, iv measured at 30 mins by HPLC analysis; type: ADME, organism-based, Macaca fascicularis; settings: read-out: Stability; how it was run: as §4
Plasma = experiment: Retention time of the compound in cynomolgus monkey plasma at 185 to 259 MBq, iv by HPLC analysis; type: ADME, organism-based, Macaca fascicularis; how it was run: as §4
Putamen = experiment: Drug uptake in cynomolgus monkey putamen at 185 to 259 MBq, iv measured over 180 mins by micro PET image analysis; type: ADME, organism-based, Macaca fascicularis; settings: in vivo, 3 h
How it was run: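 Adult male cynomolgus macaques (~4–6 kg), three studies per tracer, fasted 12 h. Induction with ketamine 10 mg/kg plus glycopyrrolate 0.13 mg/kg i.m. Transmission scans of 10 min for positioning and 45 min for attenuation correction, then a 3 h dynamic microPET emission scan after venous injection of 185 - 259 MBq. ROI time-activity curves expressed as SUV (body weight and injected dose).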

## Cn1cc(-c2ccncc2)c(-c2ccc(OCc3nc4ccccc4cc3OCC[18F])cc2)n1
Blood [1]
  Drug uptake: 0.343 % ID/g
Rattus norvegicus [2]
  Drug uptake: 0.119 % ID/g
Bone
  Drug uptake: 0.182 % ID/g
Liver
  Drug uptake: 3.17 % ID/g
Muscle tissue
  Drug uptake: 0.156 % ID/g
Rattus norvegicus [3]
  Drug uptake: 0.202 % ID/g
Brain [4]
  Drug uptake: 0.129 % ID/g
Blood [5]
  Drug uptake: 0.287 % ID/g
Kidney
  Drug uptake: 0.841 % ID/g
Rattus norvegicus [6]
  Drug uptake: 0.124 % ID/g
Brain [7]
  Drug uptake: 0.149 % ID/g
Striatum
  Drug uptake: Active
[8]
  Ratio: > 2
Nucleic Acid [9]
  Ratio: > 2
Nucleic Acid [10]
  Ratio: > 3
Nucleic Acid [11]
  Ratio: > 3
Nucleic Acid [12]
  Ratio: > 3
Nucleic Acid [13]
  Ratio: > 3
Nucleic Acid [14]
  Ratio: > 3
Nucleic Acid [15]
  Ratio: > 5
Nucleic Acid [16]
  Ratio: > 5
Nucleic Acid [17]
  Ratio: > 5
Nucleic Acid [18]
  Ratio: > 5
Nucleic Acid [19]
  Ratio: > 5
Nucleic Acid [20]
  Ratio: > 5
[21]
  remaining at 2 min: 99%
[22]
  remaining at 0.25 h: 90%
[23]
  remaining at 0.5 h: 73%
Plasma
  Retention_time: 10.5 min
Putamen
  Drug uptake: Active
